Laboratory results taken from ChEMBL document CHEMBL1130410, “19-nor-10-azasteroids: a novel class of inhibitors for human steroid 5alpha-reductases 1 and 2” (J Med Chem, 1997).
“And” between values parts separate entries of the source, which are not always exact repeats. Equal values may be shown once.

What was measured:
[1] = target: T1, 3-oxo-5-alpha-steroid 4-dehydrogenase 2 (Homo sapiens, UniProt P31213); assay: Inhibition against 5 alpha R-2 in human prostate homogenate relative to finasteride; type: tissue-based, Prostate gland
T1 sequence (P31213 whole entry): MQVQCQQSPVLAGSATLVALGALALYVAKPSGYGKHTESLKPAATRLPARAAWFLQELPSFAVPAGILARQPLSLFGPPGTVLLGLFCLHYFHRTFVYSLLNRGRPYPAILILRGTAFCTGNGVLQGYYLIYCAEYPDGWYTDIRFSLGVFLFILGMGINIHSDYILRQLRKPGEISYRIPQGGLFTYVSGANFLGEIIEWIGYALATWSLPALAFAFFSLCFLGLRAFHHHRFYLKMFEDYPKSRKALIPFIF

[2] = target: T1, 3-oxo-5-alpha-steroid 4-dehydrogenase 2; assay: Inhibitory activity against 5-alpha Reductase-2 on human prostate homogenates from surgically derived benign hyperplastic tissue; type: tissue-based, Prostate gland
Procedure, shortened: (§1)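 Benign hyperplastic human prostate tissue, stored at -80 °C, was homogenized near 0 °C in 50 mM TRIS pH 7.4 with salts, nicotinamide and sucrose, spun at 200g, and the combined supernatants were used. Homogenate (0.1 mg protein) was incubated with 30 nM testosterone (9% [3H]) and 0.3 mM NADPH for 30 min at 37 °C, with the inhibitor added alongside the substrate. Inhibitor range was 10⁻¹⁰–10⁻⁵ M. DHT conversion was read by TLC and scintillation, in duplicate.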

[3] = target: T2, 3-oxo-5-alpha-steroid 4-dehydrogenase 1 (Homo sapiens, UniProt P18405); assay: (§2) Inhibitory activity against human 5-alpha Reductase-1 expressed in DU-145 cells; type: cell-based
T2 sequence (P18405 whole entry): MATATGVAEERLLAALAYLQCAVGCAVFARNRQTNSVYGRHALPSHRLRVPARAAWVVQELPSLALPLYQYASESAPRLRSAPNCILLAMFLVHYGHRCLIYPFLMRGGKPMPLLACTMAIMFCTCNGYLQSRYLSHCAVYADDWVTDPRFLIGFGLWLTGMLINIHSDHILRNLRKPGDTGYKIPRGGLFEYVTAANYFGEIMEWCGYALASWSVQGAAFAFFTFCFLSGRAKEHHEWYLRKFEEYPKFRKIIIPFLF
Procedure, shortened: (§3)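 DU-145 cells (passage 60–90) were plated at 100 000 cells/well and left to adhere for 24 h. Inhibitors were prepared in ethanol, diluted in phenol-red-free MEM and tested at five doses, 10⁻⁹–10⁻⁵ M, with 5 nM [3H]androstenedione. After 6 h at 37 °C in 5% CO2, the medium was extracted with ethyl acetate and analysed by TLC and scintillation.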

[4] = target: 3-oxo-5-alpha-steroid 4-dehydrogenase 1 (Homo sapiens, UniProt P18405); assay: as §2; type: cell-based; procedure, shortened: as §3; remark: listed apart in the source
[5] = target: T1, 3-oxo-5-alpha-steroid 4-dehydrogenase 2; assay: Tested against 5 alpha R-2 on human prostate homogenate from surgically derived benign hyperplastic tissue in experiment 1; type: tissue-based, Prostate gland; procedure, shortened: as §1
[6] = target: T1, 3-oxo-5-alpha-steroid 4-dehydrogenase 2; assay: Tested against 5 alpha R-2 on human prostate homogenate from surgically derived benign hyperplastic tissue in experiment 2; type: tissue-based, Prostate gland; procedure, shortened: as §1
[7] = target: T1, 3-oxo-5-alpha-steroid 4-dehydrogenase 2; assay: Tested against 5 alpha R-2 on human prostate homogenate from surgically derived benign hyperplastic tissue in experiment 3; type: tissue-based, Prostate gland; procedure, shortened: as §1
[8] = target: T1, 3-oxo-5-alpha-steroid 4-dehydrogenase 2; assay: Inhibition against 5 alpha R-2 in human prostate homogenate compared with finasteride in experiment 1; type: tissue-based, Prostate gland; procedure, shortened: as §1
[9] = target: T1, 3-oxo-5-alpha-steroid 4-dehydrogenase 2; assay: Inhibition against 5 alpha R-2 in human prostate homogenate compared with finasteride in experiment 2; type: tissue-based, Prostate gland; procedure, shortened: as §1
[10] = target: T1, 3-oxo-5-alpha-steroid 4-dehydrogenase 2; assay: Inhibition against 5 alpha R-2 in human prostate homogenate compared with finasteride in experiment 3; type: tissue-based, Prostate gland; procedure, shortened: as §1
[11] = target: T1, 3-oxo-5-alpha-steroid 4-dehydrogenase 2; assay: TInhibitory activity against 5-alpha Reductase-2 on human prostate homogenates from surgically derived benign hyperplastic tissue in experiment 2; type: tissue-based, Prostate gland; procedure, shortened: as §1
[12] = target: T1, 3-oxo-5-alpha-steroid 4-dehydrogenase 2; assay: Inhibitory activity against 5-alpha Reductase-2 on human prostate homogenates from surgically derived benign hyperplastic tissue in experiment 1; type: tissue-based, Prostate gland; procedure, shortened: as §1

SMILES	IC50 [1] [nM]	IC50 [3] [nM]	IC50 [2] [nM]	other results
C[C@]12CC=C3[C@@H](CCC4=CC(=O)CCN43)C1CCC2=O.C[C@]12CCC3=C(CCC4=CC(=O)CCN43)C1CCC2=O (stereo in doubt; 4a:4b(5:1))	4.1	263	4600	
CC(C)(C)NC(=O)[C@H]1CC[C@H]2[C@@H]3CC[C@H]4NC(=O)C=C[C@]4(C)[C@H]3CC[C@]12C [FINASTERIDE]			3	IC50 [4]: 42 nM
C[C@]12CC=C3C4=C(CCC3[C@@H]1CCC2=O)NCCC4=O.C[C@]12CCC3=C(CCC4=C3C(=O)CCN4)[C@@H]1CCC2=O (stereo in doubt; 27b)	3.8			
CC(C)(C)NC(=O)[C@H]1CC[C@H]2C3=C(CC[C@]12C)N1CCC(=O)C=C1CC3.CC(C)(C)NC(=O)[C@H]1CC[C@H]2C3CCC4=CC(=O)CCN4C3=CC[C@]12C (some centres not stated)		127		IC50 [5]: 10.2 nM; IC50 [6]: 7.3 nM; IC50 [7]: 150 nM; IC50 [8]: 2.2 nM and 3.4 nM; IC50 [9]: 5.7 nM and 3.1 nM; IC50 [10]: 4.3 nM; IC50 [11]: 122 nM; IC50 [12]: 37 nM
C[C@]12CC=C3[C@@H](CCC4=CC(=O)CCN43)C1CC[C@@H]2O.C[C@]12CCC3=C(CCC4=CC(=O)CCN43)C1CC[C@@H]2O (some centres not stated)	3		2900	
C=CC(=O)/C=C1/CCC2=C(CC[C@]3(C)C(=O)CC[C@@H]23)N1.C=CC(=O)/C=C1/CCC2C(=CC[C@]3(C)C(=O)CC[C@@H]23)N1 (some centres not stated)	6.1		> 100000	
C[C@]12CC=C3C4=C(CCC3[C@@H]1CCC2=O)NCCC4=O.C[C@]12CCC3=C(CCC4=C3C(=O)CCN4)[C@@H]1CCC2=O (stereo in doubt; 27c)	6.1	> 100000	> 100000	
C[C@]12CC[C@H]3[C@@H](CCC4=CC(=O)CCN43)[C@@H]1CC[C@@H]2O	2.7	409	4200	
C[C@]12CC[C@H]3[C@@H](CC[C@H]4CC(=O)CCN43)[C@@H]1CCC2=O	2.9	> 100000	> 100000	

Continued, in another order:

IC50 [1] [nM]	IC50 [3] [nM]	SMILES	IC50 [2] [nM]	other results
5.5	1130	CC(C)(C)NC(=O)[C@H]1CC[C@H]2[C@@H]3CCC4=CC(=O)CCN4[C@H]3CC[C@]12C	460	
2.4		C[C@]12CC[C@H]3[C@@H](CCC4CC(=O)C=CN43)[C@@H]1CCC2=O (some centres not stated)	46000	
3.5	299	C[C@]12CC[C@H]3[C@@H](CCC4=CC(=O)CCN43)[C@@H]1CCC2=O	4400	
3.4		C[C@]12CC=C3[C@@H](CCC4=CC(=O)CCN43)C1CCC2=O.C[C@]12CCC3=C(CCC4=CC(=O)CCN43)C1CCC2=O (stereo in doubt; 4a)		
